Source: PubChem
HCV core dimer: HCV core protein dimerization inhibition. TR-FRET GST/Flag-core106 dimerization, 1536-well. hit rate 0.33% among 300,000. inhibition, % at 5 µM;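 active = inhibition above the mean of all tested compounds plus 3 SD, set per screening campaign, cut at about 45% in these data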
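System: GST/Flag-tagged HCV core106 proteins. Incubation: compound-protein-antibody incubation 4 h at 22.5 °C. Technique: HTRF with 340 nm excitation, 617/671 nm emission. Medium: KF-containing HEPES buffer, pH 7.45, DTT, CHAPS, BSA. Read-out: inhibition (%) from 671 over 617 nm ratio. Also added: Eu(K)-anti-GST 90 ng/mL plus XL665-anti-Flag 1 µg/mL.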
AI-2 QS modul: modulators of Vibrio harveyi AI-2 quorum sensing system; AID 2094; Vibrio harveyi JMH597 AI-2 luminescence/OD600 ratio, 9 h; hits give low values; strain lacks LuxN and CqsS sensors; 0 = neutral-control median; hit rate 0.4% among 300,000; activity change, % at 7.5 µM; in the data active = activity change below about -75%, passing the limit was not always enough;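 also: luminescence divided by OD600 gain over 9 h not by final OD600 alone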
PHOSPHO1 block: PHOSPHO1 (human) inhibition. recombinant PHOSPHO1, absorbance phosphatase assay. inhibition, % at 13.3 µM. hit rate 1.1% among 290,000; in the data active = inhibition above about 60%
Target sequence (Q8TCT1 whole entry, looked up): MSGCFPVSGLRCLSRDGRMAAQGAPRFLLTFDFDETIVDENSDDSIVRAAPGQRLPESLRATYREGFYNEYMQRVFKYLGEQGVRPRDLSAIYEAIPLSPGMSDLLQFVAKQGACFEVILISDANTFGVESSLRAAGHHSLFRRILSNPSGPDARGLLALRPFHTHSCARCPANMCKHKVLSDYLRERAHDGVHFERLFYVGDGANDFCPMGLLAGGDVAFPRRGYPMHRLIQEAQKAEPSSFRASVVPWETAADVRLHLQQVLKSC
HSF1 activator: increases HSF-1 driven luciferase reporter signal; NIH3T3-HGL HSF-1 luciferase reporter, MG132, 8 h; 100% = twice DMSO control signal; activation, % at 9 µM; hit rate 1.7% among 300,000; AID 504408;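 active = mean replicate activation of at least 50% with a set share of replicates each reaching 50%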;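 also: 0% = median of the neutral control wells and 100% = twice that signal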
ALR H2O2 inh: human ALR oxidase inhibition via reduced H2O2; inhibition, % (test concentration not listed); purified ALR, DTT oxidation, H2O2 HRP-luminol luminescence; hit rate 3.8% among 290,000;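 active = mean replicate inhibition above about 79%, with every replicate also reaching it, limit read from the data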
Target sequence (P55789 whole entry, looked up): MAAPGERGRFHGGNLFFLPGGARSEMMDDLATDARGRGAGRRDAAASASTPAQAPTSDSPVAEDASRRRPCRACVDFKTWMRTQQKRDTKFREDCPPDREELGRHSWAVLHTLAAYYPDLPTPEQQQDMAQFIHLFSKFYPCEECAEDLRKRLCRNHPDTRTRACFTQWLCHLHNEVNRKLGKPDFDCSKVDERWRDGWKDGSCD
HSF1 inhib: HSF1 inhibition; activity change, negative = inhibition, % at 7.5 µM (by protocol); hit rate 0.77% among 300,000; NIH3T3-HGL HSE-luciferase, MG132-induced, luminescence 8 h; hits give low values;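 active = more than half of replicate wells show activity change below -50%, luminescence cut by over half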;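 also: luciferase reports HSF-1 transcriptional activity via heat shock element; 0% = median of DMSO wells and -100% = zero luminescence signal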
Numbers without * were called inactive; ? = inconclusive; · = no result shown. Shown are actives, neighbours in structure and some others; about 6.8% of the full set was active somewhere.

SMILES	HCV core dimer	AI-2 QS modul	PHOSPHO1 block	HSF1 activator	ALR H2O2 inh	HSF1 inhib
CS(=O)(=O)c1cccc(C(=O)Nc2cccc(-c3nc4ccccc4[nH]3)c2)c1	-3	33	18	9	99*	3
Oc1ccc(NCc2ccc(OCc3ccccc3)cc2)cc1	·	11	29	20	49	13
COc1ccc(C2(c3ccc(OC)cc3)NC(=O)N(CC(=O)Nc3ccc(OC(F)F)cc3)C2=O)cc1	11	3	5	45	-13	15
CN=c1scc(C)n1/N=C/c1ccc(O)c(O)c1O	-32	43	44	9	100*	-11
CCOC(=O)c1sc(NC(C)=O)cc1C	-3	6	0	38	-5	9
Nn1c(CSc2ccccn2)nc2ccccc2c1=O	-3	9	18	-7	2	-11
FC(F)(F)c1ccc(/C=N/N2CCN(Cc3cccc4ccccc34)CC2)cc1	1	3	0	5	-2	2
CCn1c(C)nc2cc(C(=O)N/N=C/c3ccc(OC)c(O)c3)ccc21	3	21	-2	4	·	-8
O=[N+]([O-])c1ccc(CSc2nc3ccccc3o2)cc1	2	14	16	117*	-5	92
O=C(CSc1nncn1-c1ccccc1)Nc1ccc(N2CCOCC2)cc1	-1	10	87*	12	99*	5
CN(C)c1nc2c(c(=O)[nH]c(=O)n2C)n1CCCc1ccccc1	-11	-4	45	15	18	-3
Cc1ccc(C(=O)NCCCNC(=O)COc2ccc(Cl)cc2)cn1	-3	14	32	-10	·	-8
COc1ccc(N=Cc2ccc[nH]2)cc1	-6	11	12	-66	-11	-62*
Cc1[nH]c2ccccc2c1Cc1n[nH]c(=S)n1C	-6	1	-16	30	48	6
CS(=O)(=O)N(CCC#N)Cc1ccco1	-7	17	2	-14	-4	-4
COc1ccc2c(c1)Sc1ccccc1N2CCN(C)C	-11	14	34	-3	98*	2
COC(=O)CSCc1nc2ccccc2[nH]c1=O	-14	14	-18	6	99*	-7
Cc1cccc(NC(=O)CSc2cc(C)c(C#N)c3nc4ccccc4n23)c1	0	21	38	417*	·	268
O=C(COc1ccc(S(=O)(=O)N2CCOCC2)cc1Cl)N1CCCC1	9	11	7	-14	-4	-16
COCCn1ccc2c(OCC(=O)Nc3ccccc3OC)cccc2c1=O	0	26	·	-5	·	-8
CCCNC(=O)CS(=O)(=O)Cc1nc(-c2cccc(OC)c2)oc1C	-9	19	-2	12	98*	-5
N#Cc1c(C(F)(F)F)cc(-c2ccco2)nc1SCc1ccncc1	6	11	82*	2	·	-7
Cn1c(N)c(C(=O)Nc2ccccc2F)sc1=S	2	16	28	·	99*	·
CCOC(=O)C1CCCN(C(=S)Nc2ccc(Nc3ccccc3)cc2)C1 (stereo not drawn)	-3	9	-18	10	97*	16
Cc1cccc2cc(CN(Cc3ccco3)C(c3nnnn3CCc3ccccc3)C(C)C)c(=O)[nH]c12 (stereo not drawn)	13	16	9	198*	-7	138
SMILES	HCV core dimer	AI-2 QS modul	PHOSPHO1 block	HSF1 activator	ALR H2O2 inh	HSF1 inhib
CCOC(=O)c1[nH]c2ccc(OC)cc2c1NS(=O)(=O)c1ccc(Cl)s1	2	-84*	5	-27	66	-19
O=C(COC(=O)CCSc1ccccc1)NCc1ccccc1	-3	23	28	-19	-12	-21
CC1CCCC(NC(=O)COC(=O)COc2ccc(C#N)cc2)C1C (stereo not drawn)	·	·	·	·	-2	·
CN(C)c1ccc(CN(C(=O)c2ccccc2Br)C2CCS(=O)(=O)C2)cc1 (stereo not drawn)	-6	0	-26	10	96*	-11
O=C(CNC(=O)[C@@H]1Cc2ccccc2CN1)NCc1ccco1	12	17	28	8	12	0
C#CCOn1c(-n2nc(C)cc2C)nc2ccccc2c1=O	9	20	·	11	-9	4
CCOC(=O)c1[nH]c2c(c1C)C(=O)CC(c1ccco1)C2 (stereo not drawn)	44	2	2	-26	-81	-19
O=C(CCl)Nc1cccc(Oc2cnccn2)c1	13	-16	18	8	-3	-3
C=CCN(c1ccccc1)S(=O)(=O)c1ccc2c(c1)NC(=O)C(C)C(=O)N2 (stereo not drawn)	-1	7	-51	-19	-1	-3
CC(C)(C)c1ccc(C(=O)CC(=O)c2cc(Cl)ccc2O)cc1	5	53	1	30	-3	7
CCCNC(=O)NC(=O)CSc1cccc(C(F)(F)F)c1	0	15	2	77*	-13	37
CC(=O)NCCCOc1ccc([N+](=O)[O-])cc1Cl	-11	18	20	56*	-2	10
O=S(=O)(Nc1nc2ccccc2nc1NCc1ccco1)c1ccc(F)cc1	5	18	42	8	1	8
COc1ccc(-c2nn(CCC(=O)O)cc2/C=C/C(=O)O)cc1[N+](=O)[O-]	6	34	-8	9	-8	3
O=C(NNc1ccccc1[N+](=O)[O-])Nc1cccc(Cl)c1	-1	3	35	4	-10	-2
CC1CCN(S(=O)(=O)c2nnc(NC(=O)c3ccccc3Br)s2)CC1	11	47	10	-19	4	-10
O=C1CS/C(=N/N=C/c2ccco2)N1Cc1ccc(F)cc1	7	-5	37	11	90*	2
COc1cccc(OCc2cc(C(=O)N3CCN(C(C)=O)CC3)no2)c1	-10	109	22	-3	2	-6
CC1CCC(C(C)C)C(OCC(O)CN2CCCC(C)C2)C1 (stereo not drawn)	0	18	11	13	-41	3
Cc1ccc(NC2CCCN(C(=O)CSc3ccccn3)C2)cc1C (stereo not drawn)	·	18	3	3	99*	5
O=C1CNC(=S)N1CCc1ccc(O)c(O)c1	0	-5	27	-3	100*	-12
CC(=O)Nc1ccc(S(=O)(=O)NNC(=O)NC23CC4CC(CC(C4)C2)C3)cc1	8	8	8	4	17	5
Cc1ccccc1SCCNC(=O)c1ccccc1Br	1	20	60*	?	-2	34
